Screens: PubChem BioAssay, Broad Institute
Sampled rows, rich in hits. Any-hit rate of the full collection: about 2.1%.
FGF22 binding = binders of recombinant human FGF22 by thermal shift; SYPRO orange fluorescence; percent of sucrose octasulfate shift, DMSO zero; activity (Tm shift, normalised), % at 9.99 µM; 340,000 compounds, 1.5% hits; Q9HCT0;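 active = mean Tm shift, scaled 0 neutral to 100 positive control, at about 1.3% or above, every replicate too, limit read from the data; inconclusive = no clear call, values can overlap the other calls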
ARNT TACC3 PPI = disruptors of human ARNT/TACC3 interaction. Q9Y6A5. AlphaScreen His-ARNT PAS-B/GST-TACC3 binding, luminescence; TACC3 fragment carries E629A point mutation. inhibition, % at 9.99 µM. 390,000 compounds, 0.66% hits;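 active = mean inhibition of replicates at least 50% and at least half of replicates each reaching 50%; inconclusive = half or more replicates reach 50% but mean below 50%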
ERp5 inh = blocks human ERp5 reductase activity on insulin; 350,000 compounds, 0.05% hits; inhibition, % at 9.99 µM; ERp5 insulin aggregation, absorbance 650 nm, 90 min; Q15084;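 active = mean replicate inhibition above about 25%, with every replicate also reaching it, limit read from the data, passing the limit was not always enough; inconclusive = only one of those two criteria met; inactive = neither criterion met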
PDI inh = PDI (human) enzyme inhibition; PDI insulin aggregation turbidity, A650, 90 min; inhibition, % at 10 µM; P07237; AID 588391; 350,000 compounds, 0.052% hits;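 active = mean inhibition across replicates of 30% or more, whatever share of single replicates reach that level; inconclusive = mean inhibition below 30% while every single replicate reaches 30%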
FN deposit inh = fibronectin deposition inhibition; inhibition, % at 12.6 µM; AH1F fibroblasts, Alexa488-fibronectin deposition fluorescence, overnight; 350,000 compounds, 0.086% hits; AID 743247;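 active = mean inhibition across replicates of 30% or more, regardless of how many single replicates reach that level; inconclusive = mean under 30% yet at least half of replicates reach 30%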
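Material: AH1F fibroblast monolayer depositing Alexa488-labelled fibronectin into matrix / Amount: 10000 AH1F cells per well / Signal: fluorescence 485/525 nm / Medium: DMEM, 2% serum / Compound: single dose, pinned / Incubation: 1 h cell adhesion before compound, then overnight fibronectin incubation / Reagent: Alexa488-FN, 24 nM final / Read-out: inhibition of fibronectin deposition signal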
AF4-AF9 inh = blocks AF4 peptide binding to human AF9 | AlphaScreen, biotin-AF4 peptide binding to FLAG-AF9 | inhibition, % at 10 µM | 350,000 compounds, 0.47% hits | AID 651704;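 active = every replicate reaching a set inhibition limit, whatever the replicate mean, cut at about 25% in these data; inconclusive = mean inhibition reaches that limit but some replicates miss it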
Target sequence (P42568 whole entry, looked up): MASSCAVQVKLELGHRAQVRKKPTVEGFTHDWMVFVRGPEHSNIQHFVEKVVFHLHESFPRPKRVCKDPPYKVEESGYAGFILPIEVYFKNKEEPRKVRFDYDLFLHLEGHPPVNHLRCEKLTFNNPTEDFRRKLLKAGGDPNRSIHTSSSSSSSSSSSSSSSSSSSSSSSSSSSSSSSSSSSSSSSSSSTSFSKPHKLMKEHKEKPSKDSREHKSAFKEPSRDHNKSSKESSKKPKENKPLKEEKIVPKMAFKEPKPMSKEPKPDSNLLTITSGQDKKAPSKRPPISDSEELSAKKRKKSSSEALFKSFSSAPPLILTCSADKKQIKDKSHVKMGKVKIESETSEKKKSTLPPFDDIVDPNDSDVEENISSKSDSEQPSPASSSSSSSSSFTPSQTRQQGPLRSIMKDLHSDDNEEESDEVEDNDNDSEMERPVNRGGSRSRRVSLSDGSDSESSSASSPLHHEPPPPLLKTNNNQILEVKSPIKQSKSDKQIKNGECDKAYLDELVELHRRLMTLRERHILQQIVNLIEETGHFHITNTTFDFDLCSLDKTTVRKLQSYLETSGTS
A number is an active result; - = inactive; ? = inconclusive; . = no result shown; ! = repeats disagree.

SMILES | FGF22 binding | ARNT TACC3 PPI | ERp5 inh | PDI inh | FN deposit inh | AF4-AF9 inh
O=C(/C=C\c1ccccc1)Oc1cccc2cccnc12 | - | . | - | - | - | -
C[C@@H]1CN([C@@H](C)CO)C(=O)c2cc(C#CCc3ccccc3)cnc2O[C@H]1CN(C)C(=O)C1CC1 | - | - | - | . | . | -
CCN(CC)C(=O)Cc1cn(C)c2ccccc12 | 43 | - | - | - | - | -
Cc1ccc(S(=O)(=O)Nc2ccc3c(c2)C(=O)N([C@@H](C)CO)C[C@@H](C)[C@@H](CN(C)Cc2ccccc2)OCCCC[C@H](C)O3)cc1 | - | - | . | . | - | .
Cc1ccc(C)c(OCC(=O)N2CCc3ccccc3C2)c1 | - | - | - | - | - | -
O=c1c2ccccc2sn1-c1cc(S(=O)(=O)N2CCOCC2)ccc1N1CCOCC1 | . | - | . | - | 50 | .
COc1cc(OC)c2c(C)cc(=O)oc2c1C(CCN1CCOCC1)c1ccc2c(c1)OCO2 (stereo not given) | - | - | - | - | - | -
COCCNC(=O)C[C@H]1C=C[C@@H](NC(=O)NC2CCCC2)[C@H](CO)O1 | - | - | - | . | - | -
COc1ccc(NC(=O)N(C)C[C@H]2Oc3ccc(NC(=O)NC4CCCCC4)cc3CC(=O)N([C@H](C)CO)C[C@H]2C)cc1 | - | - | - | . | - | -
O=C(Nc1cccc(Cl)c1)N1C[C@H]2[C@@H](c3ccccc31)[C@H](CO)N2Cc1ccccc1Cl | 84 | - | - | . | . | -
O=C(NCC1CCCO1)C(=O)N/N=C/c1cc(Cl)ccc1O (stereo not given) | - | 46 | - | - | - | -
CC1(C)CC(NC(=O)COc2ccccc2Cl)CC(C)(C)N1 | 44 | . | - | - | - | -
c1coc(C2=Nc3cccc4cccc(c34)N2)c1 | - | . | - | - | - | -
COc1ccccc1C(=O)NC(=S)Nc1ccc(NC(=O)c2ccco2)cc1 | 1.5 | - | - | - | - | -
COc1cccc(S(=O)(=O)N(C)C[C@@H]2Oc3cc(C4=CCCCC4)ccc3S(=O)(=O)N([C@H](C)CO)C[C@@H]2C)c1 | - | - | - | . | . | -
NC(=O)C(c1ccccc1)c1ncc(C(F)(F)F)cc1Cl (stereo not given) | . | - | . | - | - | .
Cc1ccc(Nc2nc(-c3ccc(F)cc3)cs2)nc1 | - | - | - | - | - | -
COc1cc(/C=C/C(=O)O)ccc1OCc1ccc([N+](=O)[O-])cc1 | 42.9 | - | - | - | - | -
O=C([C@H]1[C@H](CO)[C@H]2Cn3c(ccc(-c4ccncc4)c3=O)[C@@H]1N2Cc1cccnc1)N1CCOCC1 | - | - | - | . | . | -
CO[C@H]1CN(C)C(=O)c2ccc(NC(C)=O)cc2OC[C@@H](C)N(C(=O)C2CCC2)C[C@H]1C | . | - | - | . | - | -
O=C(NNS(=O)(=O)c1ccc(Br)cc1)C1CCCCC1 | 43 | - | - | - | - | -
CC1(C)C(C=C(Cl)Cl)C1C(=O)N/N=C/c1ccccc1F (stereo not given) | - | - | - | - | - | -
Cc1cc(CNC(=O)c2cc(COc3c(F)cccc3F)on2)nn1C | 44 | - | - | - | - | -
CN1c2ccccc2Oc2nnc(N3CCN(Cc4ccccc4)CC3)cc21 | 43 | - | - | - | . | -
Fc1ccc2cnc(CCO[C@H]3CCCCO3)cc2c1 | - | - | - | - | - | 49
SMILES | FGF22 binding | ARNT TACC3 PPI | ERp5 inh | PDI inh | FN deposit inh | AF4-AF9 inh
COc1cccc(C(=O)c2c[nH]c(C(=O)NCCCN3CCOCC3)c2)c1 | 43 | - | - | - | - | -
CC(=O)NC1C(=O)N=C(SCC(=O)Nc2ccc(C(F)(F)F)cc2Cl)NC1=O (stereo not given) | 44 | - | - | - | - | -
O=C(C[C@H]1CC[C@H]2[C@@H](COC[C@H](O)CN2Cc2cccc(C(F)(F)F)c2)O1)NCc1ccncc1 | - | - | - | . | - | -
O=C(O)C1Cc2[nH]cnc2C(c2ccccc2O)N1 (stereo not given) | . | 82 | . | - | . | .
O=C(N/N=C/c1cc(Cl)ccc1O)c1ccncc1 | - | 69 | - | - | - | -
CCOC(=O)N1CCN(C(=O)CCCn2c(=S)[nH]c3ccsc3c2=O)CC1 | - | - | - | - | - | -
O=C(C1CCN(Cc2cn[nH]c2-c2ccc(F)cc2F)CC1)N1CCOCC1 | 44.1 | - | - | - | . | -
CC(=O)Nc1ccc(/C=N/NC(=O)CNC(=O)c2ccccc2)cc1 | 43 | - | - | - | - | -
O=C(COC(=O)c1ccc2c(c1)OCO2)Nc1ncc(Cl)cc1Cl | - | . | - | - | - | -
CC(C)(C)OC(=O)N1CCC[C@H]1C(=O)N1CCC[C@H]1C(=O)NCc1ccc(F)cc1F | - | . | - | . | - | -
CN(C)CC(=O)Nc1ccc2c(c1)[C@@H]1C[C@H](CC(=O)NC3CCCC3)O[C@@H](CO)[C@@H]1O2 | - | - | - | . | - | -
Cc1ccccc1C(=O)/C(C#N)=N/Nc1c(C)n(C)n(-c2ccccc2)c1=O | . | 57 | . | - | - | .
Cc1cccnc1Nc1nc(-c2ccc(O)cc2O)cs1 | . | - | . | - | . | .
CCCNC(=O)Nc1ccc2c(c1)C(=O)N(C)C[C@H](OC)[C@@H](C)CN(S(C)(=O)=O)[C@@H](C)CO2 | - | . | . | . | - | -
CC(C)(C)OC(=O)N1CCC[C@H]1C(=O)NCc1ccc(Cl)cc1Cl | 65 | - | - | - | - | -
CCOc1nc(N2CCOCC2)nc(C)c1[N+](=O)[O-] | 44 | - | - | - | - | -
CC(C)CC#Cc1cnc2c(c1)C(=O)N([C@@H](C)CO)C[C@H](C)[C@H](CN(C)C(=O)c1ccc(F)cc1)O2 | - | - | - | . | - | -
CN(C)S(=O)(=O)c1ccc(Cl)c(NC(=O)COC(=O)CN2C(=O)C3CCCCC3C2=O)c1 (stereo not given) | 43 | - | - | - | - | -
COc1cc(NC(=O)CN(C)S(=O)(=O)c2ccc(C)cc2)cc(OC)c1 | . | - | . | - | - | .
O=C(Oc1cc(Cl)ccc1Cl)C1=CC=CN2CCS(=O)(=O)N=C12 | 16 | - | - | - | - | -
CS(=O)(=O)N1CCN(c2ccccc2NC(=S)NC(=O)c2cccs2)CC1 | 43 | - | - | - | - | -
O=S(=O)(N[C@@H]1CC[C@H](CCn2cc(Cc3ccccc3)nn2)O[C@H]1CO)c1ccccc1F | - | - | - | . | - | -
